Test results published in article PMC2748811 (The Biochemical journal, 2009).
“And” between values parts separate entries of the source, which are not always exact repeats. Equal entries are not always repeated. Where two headings read alike, the source gives them in different places.

Columns and labels:
HIV-1 PR dimerization = assay: Size-exclusion chromatography elution of HIV-1 PRs; type: biochemical; details: 1 μM (PRT26A 2 μM); 37 °C 60 min
[1] = tested on: HIV-1 PR (autoproteolysis); assay: PR stability and autoproteolysis; type: biochemical; details: for autoproteolysis (SDS/PAGE): 20 h at 40 μM, 20 °C; for autoproteolysis (RP-HPLC–MS): after incubation in 150 mM ammonium acetate pH 5.4, results not shown
Outline: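 Wild-type and multi-drug-resistant HIV-1 PR incubated 16–24 h in ammonium acetate buffer, with or without 1 mM TCEP. Activity read with a fluorescent PR substrate, mean ± S.D. Cleavage checked on Coomassie-stained 10 % Bis/Tris SDS/PAGE. Alternatively, 37 °C samples were quenched with solid guanidine hydrochloride (6 M final) for RP-HPLC, gradient to 95 % solvent B, monitored at 205/276 nm and by electrospray MS.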

PRMDR dimer = type: binding, HIV-1; details: 16 h at 37 °C; for Kd: 150 mM ammonium acetate pH 5.4
PRT26A = details: read-out: dissociation constant (Kd); ref [30]; cited from earlier work
[2] = tested on: PR dimerization within infected cells; details: fluorescence resonance energy transfer assay; ref [32]; cited from earlier work
[3] = molecular target: T1, PRMDR (multi-drug-resistant HIV-1 PR) (Human immunodeficiency virus type 1 group M subtype B, UniProt P04585, A559V/I542V/I581L/K533R/L498I/L551P/L578M/V570T); details: ref [20]; cited from earlier work
[4] = molecular target: T1, PRMDR (multi-drug-resistant HIV-1 PR); type: biochemical; details: 25 μM P27; PRMDR 1 μM; 16 h at 37 °C; excitation 280 nm
Outline: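 PR_MDR (1 μM final) was incubated 16 h at 37 °C with 25 μM peptide dimerization inhibitor in 150 mM ammonium acetate containing 100 μg·ml⁻¹ BSA. An 8 μl sample was run by SEC in running buffer at pH 5.4, 0.35 ml·min⁻¹ isocratic. Fluorescence was read at 280 nm excitation and 350 nm emission, with emission spectra from 325–375 nm taken at each peak apex against reference spectra at 10.2 and 12 min. MS used SIM at m/z 1086 (10⁺).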

[5] = molecular target: T1, PRMDR (multi-drug-resistant HIV-1 PR); assay: PR activity with fluorescent PR substrate after peptide treatment; type: biochemical; details: 16 h at 37 °C, PRMDR 1 μM; for PR activity: untreated 2.6
[6] = molecular target: T1, PRMDR (multi-drug-resistant HIV-1 PR); type: biochemical; details: for relative potency at inducing monomer formation: dose–response data, results not shown
[7] = molecular target: T1, PRMDR (multi-drug-resistant HIV-1 PR); assay: Co-elution of inhibitors with PRMDR on size-exclusion chromatography; type: binding; details: for co-elution with PRMDR: MS detection
Outline: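 PR_MDR was diluted to 0.25–2 μM subunit concentration in 150 mM ammonium acetate (pH 5.4) with 0.1 mg·ml⁻¹ BSA (final). The active-site inhibitor came from a 1 mM stock in 100% DMSO. Samples were incubated at 37 °C, and 8 μl was injected onto a BioSep SEC3000 column run isocratically at 0.35 ml·min⁻¹ in the same buffer. Detection was by fluorescence and by MS in SIM mode on chosen molecular ions.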

[8] = tested on: PRWT (wild-type HIV-1 PR); assay: Co-elution of active-site inhibitors with PRWT on size-exclusion chromatography; type: binding; details: results not shown
[9] = tested on: monomeric and dimeric forms of PR; details: 13C-labelled tryptophan residues of PR; ref [21]; cited from earlier work
PRWT = details: 5 min pre-incubation with ≤25 nM PRWT; ref [16]; cited from earlier work
HIV-2 PR dimerization = assay: Size-exclusion chromatography elution of oxidized HIV-2 PR; type: biochemical; details: after hydrogen peroxide treatment; results not shown
[10] = 20 h at 37 °C, 150 mM ammonium acetate pH 5.4, 2 μM PR, n = 3
[11] = PRMDR 0.25–2 μM, approximate, MS
[12] = 25 μM P27, PRMDR 1 μM, 16 h at 37 °C, MS

PRMDR: multi-drug-resistant HIV-1 PR with L10I, K45R, I54V, L63P, A71V, V82T, L90M and I93L
elution time by MS (HIV-1 PR dimerization): 10.8 min | autoproteolysis (SDS/PAGE) ([1]; 150 mM ammonium acetate pH 5.4): remained intact | PR activity after incubation [1, 10]: remained unaffected | autoproteolysis (RP-HPLC–MS) [1]: remained intact | elution time, earlier-eluting (dimer) PRMDR peak (PRMDR dimer; [11]): ~10.8 min | elution time, later-eluting (monomer) PRMDR peak (PRMDR dimer; [11]): ~11.3 min | Kd (PRMDR dimer; read-out: apparent Kd for dimer dissociation, as dimeric concentration, dimeric concentration): ~0.25 µM | Kd (PRMDR dimer; read-out: apparent Kd for dimer dissociation, monomeric concentration): ~0.5 µM

PRT26A: autoproteolysis-resistant and monomeric HIV-1 PR
Kd (PRT26A): > 1000 µM | elution time by MS (HIV-1 PR dimerization): 11.2 min and 11.0 min

PQITLRKKRRQRRRPPQVSFNFCTLNF [P27]
block of PR dimerization within infected cells [2]: block PR dimerization within infected cells | inhibition of PRMDR activity [3]: inhibit PRMDR activity | emission maximum λmax, dimer [4]: 346 nm | emission maximum λmax, monomer [4]: 352 nm | PR activity ([5]; 25 μM P27): 1.85 RFU min^−1 · μg^−1 | decrease in PRMDR enzyme activity ([5]; 50 μM P27): 99% | PR activity ([5]; 50 μM P27): 0.0 RFU min^−1 · μg^−1 | PRMDR elution time, dimer peak [6, 12]: 10.8 min | PRMDR elution time, monomer peak [6, 12]: 11.3 min | monomer induced ([6]; 25 μM P27, PRMDR at 0.5 μM): 80% | monomer induced ([6]; 25 μM P27, PRMDR at 1 μM): approx. 40% | time to clear evidence of monomer formation ([6]; 50 μM P27): ≤ 4 h | time to maximum effect / plateau of monomer formation ([6]; 50 μM P27, PR 1 μM): 10 to 12 h | time of peak absolute amount of detectable monomer ([6]; 50 μM P27, steadily decreased thereafter): 6 to 8 h | PRMDR peak elution time ([6]; 50 μM peptide, PRMDR 1 μM, 16 h at 37 °C, MS m/z 1086): 11.3 min | total PRMDR not recovered after treatment as compared to untreated ([6]; P27, PRMDR 1 μM, 16 h): approx. 20% | relative potency at inducing monomer formation [6]: P27 > CTLNF > Ac-CTLNF > Ac-TLNF

Ac-TLNF [acetylated-TLNF, reference compound]
relative potency at inducing monomer formation [6]: P27 > CTLNF > Ac-CTLNF > Ac-TLNF

Cc1ccccc1CNC(=O)[C@H]1N(C(=O)[C@@H](O)[C@H](Cc2ccccc2)NC(=O)c2cccc(O)c2C)CSC1(C)C [JE-2147]
correlation coefficient, JE-2147 area vs PRMDR area by MS ([7]; MS, PRMDR dose–response): 0.997 | elution time of inhibitor co-eluting with PRMDR ([7]; molecular ion of inhibitor by MS, PRMDR also 10.8 min): 10.8 min | effect on PRMDR elution ([6]; 1 μM JE-2147, PRMDR 0.25–2 μM, 16 h at 37 °C): PRMDR eluted as the earlier form (dimer)

CSC[C@H](NC(=O)COc1cccc2cnccc12)C(=O)N[C@@H](Cc1ccccc1)[C@H](O)C(=O)N1CSC[C@H]1C(=O)NC(C)(C)C [KNI-272]
co-elution with PRMDR [7]: did not elute with PRMDR | co-elution with PRWT [8]: co-elute with PRWT

Ac-CTLNF [acetylated-CTLNF]
relative potency at inducing monomer formation [6]: P27 > CTLNF > Ac-CTLNF > Ac-TLNF

CC(C)c1nc(CN(C)C(=O)N[C@H](C(=O)N[C@@H](Cc2ccccc2)C[C@H](O)[C@H](Cc2ccccc2)NC(=O)OCc2cncs2)C(C)C)cs1 [ritonavir]
co-elution with PRMDR [7]: did not elute with PRMDR | co-elution with PRWT [8]: co-elute with PRWT

Ac-SEYL-OH
interaction with PR by NMR [9]: interaction of a peptide dimerization inhibitor (Ac-SEYL-OH) with both monomeric and dimeric forms of PR

CTLNF [reference compound]
IC50 (PRWT): 150 µM | relative potency at inducing monomer formation [6]: P27 > CTLNF > Ac-CTLNF > Ac-TLNF

CC(C)(C)NC(=O)[C@@H]1C[C@@H]2CCCC[C@@H]2CN1C[C@@H](O)[C@H](Cc1ccccc1)NC(=O)[C@H](CC(N)=O)NC(=O)c1ccc2ccccc2n1 [saquinavir]
co-elution with PRMDR [7]: did not elute with PRMDR | co-elution with PRWT [8]: co-elute with PRWT

PRWT: wild-type HIV-1 PR
autoproteolysis (SDS/PAGE) ([1]; 150 mM ammonium acetate pH 5.4): extensive autoproteolysis | PR activity lost [1, 10]: more than 95% | autoproteolysis (RP-HPLC–MS) [1]: substantial autoproteolysis | autoproteolysis ([1]; within 4 h of incubation): approx. 40%

B1: PRHIV-2-OX: oxidized HIV-2 PR (protein, UniProt P04584 514-612, looked up)
Protease: PQFSLWKRPVVTAYIEGQPVEVLLDTGADDSIVAGIELGNNYSPKIVGGIGGFINTKEYKNVEIEVLNKKVRATIMTGDTPINIFGRNILTALGMSLNL
modifications: Protease oxidized
elution of oxidized HIV-2 PR (HIV-2 PR dimerization): consistent with a monomeric form of the PR
